Activity calls are given as the source filed them.
Legend:
Mus musculus [1] = test: Analgesic activity in albino Swiss CD-1 mouse assessed as reduction in formalin-induced inflammatory pain at 7.5 mg/kg, ip administered 30 mins prior to formalin challenge measured for 15 to 30 mins relative to control; format: functional; design: scale not given: the % may be the effect or the level left; settings: route intraperitoneal
Outline: (§1)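 Male CD-1 mice, 18–25 g, 6–12 per dose; compound suspended in 0.5% methylcellulose, given ip 30 min before 20 µl of 5% formalin intraplantar into right hind paw. Time spent licking the injected paw scored blind at 0–5 min and 15–30 min. Reduction versus vehicle-treated mice; ED50 by log-probit; mean ± SEM, ANOVA/Dunnett or t-test.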

Mus musculus [2] = test: Neurotoxicity in albino Swiss CD-1 mouse assessed as mean time spent on the rotarod with 18 rpm at 30 mg/kg, ip after 30 mins by rotarod test (reference value: 60.0 +/- 0.0 seconds); format: toxicity, organism-based; design: dose 30 mg/kg, route intraperitoneal; settings: in vivo, 0.5 h
Outline: (§2)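 CD-1 mice trained 3 days on a 2 cm rotarod at 18 rpm, then tested ≥24 h later, 30 min after ip dosing, at 6, 18 and 24 rpm. Failure to stay on for 1 min counted as impairment (fallers/tested; Fisher's exact); mean time on rod also recorded (ANOVA/Dunnett); 8 mice per group.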

Mus musculus [3] = test: Neurotoxicity in albino Swiss CD-1 mouse assessed as mean time spent on the rotarod with 6 rpm at 30 mg/kg, ip after 30 mins by rotarod test (reference value: 60.0 +/- 0.0 seconds); format: toxicity, organism-based; design: dose 30 mg/kg, route intraperitoneal; settings: in vivo, 0.5 h; outline: as §2
Mus musculus [4] = test: Analgesic activity in albino Swiss CD-1 mouse assessed as reduction in formalin-induced inflammatory pain at 30 mg/kg, ip administered 30 mins prior to formalin challenge measured up to 5 mins relative to control; format: functional; design: scale not given: the % may be the effect or the level left; outline: as §1
Mus musculus [5] = test: Neurotoxicity in albino Swiss CD-1 mouse assessed as motor impairment at 30 mg/kg, ip after 30 mins by rotarod test; format: toxicity, organism-based; design: dose 30 mg/kg, route intraperitoneal; settings: in vivo, 0.5 h; outline: as §2
Mus musculus [6] = test: Analgesic activity in ip dosed albino Swiss CD-1 mouse assessed as reduction in formalin-induced inflammatory pain administered 30 mins prior to formalin challenge measured up to 5 mins; format: functional; settings: albino Swiss CD-1, ip; outline: as §1
[7] = target: T1, Sodium- and chloride-dependent GABA transporter 1 (Mus musculus, UniProt P31648); test: Inhibition of mouse GAT1-mediated [3H]GABA uptake stably transfected in HEK293 cells; format: cell-based
Mus musculus [8] = test: Antinociceptive activity against formalin-induced inflammatory pain in albino Swiss CD-1 mouse assessed as duration of licking response at 30 mg/kg, ip administered 30 mins prior to formalin challenge measured up to 5 mins (reference value: 55.4 +/- 6.6 seconds); format: functional; settings: route intraperitoneal; outline: as §1
Mus musculus [9] = test: Antinociceptive activity in albino Swiss CD-1 mouse assessed as prolongation of latency time at 30 mg/kg, ip administered 30 mins prior to test by hot plate test; format: functional, organism-based; design: dose 30 mg/kg
Outline: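 Male CD-1 mice given compound ip in 0.5% methylcellulose 30 min before placement on a plate held at 55–56 °C. Latency to hind-paw licking or jumping timed, 30 s cut-off. Compared with vehicle by ANOVA.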

[10] = target: T1, Sodium- and chloride-dependent GABA transporter 1; test: Binding affinity to mouse GAT1 stably transfected in HEK293 cells by NO-711 binding assay; format: cell-based
Mus musculus [11] = test: Antinociceptive activity against formalin-induced inflammatory pain in albino Swiss CD-1 mouse assessed as duration of licking response at 7.5 mg/kg, ip administered 30 mins prior to formalin challenge measured for 15 to 30 mins (reference value: 111.6 +/- 17.1 seconds); format: functional; settings: route intraperitoneal; outline: as §1
Mus musculus [12] = test: Antinociceptive activity against formalin-induced inflammatory pain in albino Swiss CD-1 mouse assessed as duration of licking response at 15 mg/kg, ip administered 30 mins prior to formalin challenge measured up to 5 mins (reference value: 55.4 +/- 6.6 seconds); format: functional; settings: route intraperitoneal; outline: as §1
Mus musculus [13] = test: Antinociceptive activity against formalin-induced inflammatory pain in albino Swiss CD-1 mouse assessed as duration of licking response at 15 mg/kg, ip administered 30 mins prior to formalin challenge measured for 15 to 30 mins (reference value: 111.6 +/- 17.1 seconds); format: functional; settings: route intraperitoneal; outline: as §1
Mus musculus [14] = test: Analgesic activity in albino Swiss CD-1 mouse assessed as reduction in formalin-induced inflammatory pain at 30 mg/kg, ip administered 30 mins prior to formalin challenge measured for 15 to 30 mins relative to control; format: functional; design: scale not given: the % may be the effect or the level left; settings: route intraperitoneal; outline: as §1
Mus musculus [15] = test: Neurotoxicity in albino Swiss CD-1 mouse assessed as mean time spent on the rotarod with 24 rpm at 30 mg/kg, ip after 30 mins by rotarod test (reference value: 60.0 +/- 0.0 seconds); format: toxicity, organism-based; design: dose 30 mg/kg, route intraperitoneal; settings: in vivo, 0.5 h; outline: as §2
[16] = Inhibition of mouse GAT4-mediated [3H]GABA uptake stably transfected in HEK293 cells; format: cell-based
Mus musculus [17] = test: Analgesic activity in albino Swiss CD-1 mouse assessed as reduction in formalin-induced inflammatory pain at 7.5 mg/kg, ip administered 30 mins prior to formalin challenge measured up to 5 mins relative to control; format: functional; design: scale not given: the % may be the effect or the level left; outline: as §1
Mus musculus [18] = test: Analgesic activity in albino Swiss CD-1 mouse assessed as reduction in formalin-induced inflammatory pain at 15 mg/kg, ip administered 30 mins prior to formalin challenge measured for 15 to 30 mins relative to control; format: functional; design: scale not given: the % may be the effect or the level left; settings: route intraperitoneal; outline: as §1
Mus musculus [19] = test: Analgesic effect in albino Swiss CD-1 mouse assessed as inhibition of acetic acid-induced writhing at 30 mg/kg, ip administered 30 mins prior to acetic acid challenge measured for 30 mins relative to control; format: functional; design: scale not given: the % may be the effect or the level left; settings: route intraperitoneal
Outline: (§3)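 Male CD-1 mice (18–25 g), habituated 30 min in beakers, dosed ip (0.5% methylcellulose, 10 ml/kg) 30 min before ip 0.9% acetic acid in saline (10 ml/kg). Writhes counted for 30 min by blinded observers. Effect is % reduction versus vehicle group; ED50 by log-probit; mean ± SEM.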

Mus musculus [20] = test: Antinociceptive activity against formalin-induced inflammatory pain in albino Swiss CD-1 mouse assessed as duration of licking response at 7.5 mg/kg, ip administered 30 mins prior to formalin challenge measured up to 5 mins (reference value: 55.4 +/- 6.6 seconds); format: functional; settings: route intraperitoneal; outline: as §1
Mus musculus [21] = test: Analgesic activity in albino Swiss CD-1 mouse assessed as reduction in formalin-induced inflammatory pain at 15 mg/kg, ip administered 30 mins prior to formalin challenge measured up to 5 mins relative to control; format: functional; design: scale not given: the % may be the effect or the level left; outline: as §1
Mus musculus [22] = test: Antinociceptive activity against formalin-induced inflammatory pain in albino Swiss CD-1 mouse assessed as duration of licking response at 30 mg/kg, ip administered 30 mins prior to formalin challenge measured for 15 to 30 mins (reference value: 111.6 +/- 17.1 seconds); format: functional; settings: route intraperitoneal; outline: as §1
Mus musculus [23] = test: Analgesic activity in ip dosed albino Swiss CD-1 mouse assessed as reduction in formalin-induced inflammatory pain administered 30 mins prior to formalin challenge measured for 15 to 30 mins; format: functional; settings: albino Swiss CD-1, ip; outline: as §1
Mus musculus [24] = test: Analgesic effect in albino Swiss CD-1 mouse assessed as inhibition of acetic acid-induced writhing at 15 mg/kg, ip administered 30 mins prior to acetic acid challenge measured for 30 mins relative to control; format: functional; design: scale not given: the % may be the effect or the level left; settings: route intraperitoneal; outline: as §3
Mus musculus [25] = test: Antinociceptive activity against formalin-induced inflammatory pain in albino Swiss CD-1 mouse assessed as duration of licking response at 30 mg/kg, ip administered 30 mins prior to formalin challenge measured for 15 to 30 mins (reference value: 78.8 +/- 15.9 seconds); format: functional; settings: route intraperitoneal; outline: as §1
Mus musculus [26] = test: Antinociceptive activity against formalin-induced inflammatory pain in albino Swiss CD-1 mouse assessed as duration of licking response at 30 mg/kg, ip administered 30 mins prior to formalin challenge measured up to 5 mins (reference value: 34.8 +/- 9.4 seconds); format: functional; settings: route intraperitoneal; outline: as §1
Mus musculus [27] = test: Analgesic effect in albino Swiss CD-1 mouse assessed as inhibition of acetic acid-induced writhing at 3.75 mg/kg, ip administered 30 mins prior to acetic acid challenge measured for 30 mins relative to control; format: functional; design: scale not given: the % may be the effect or the level left; settings: route intraperitoneal; outline: as §3
Mus musculus [28] = test: Analgesic effect in albino Swiss CD-1 mouse assessed as inhibition of acetic acid-induced writhing at 7.5 mg/kg, ip administered 30 mins prior to acetic acid challenge measured for 30 mins relative to control; format: functional; design: scale not given: the % may be the effect or the level left; settings: route intraperitoneal; outline: as §3
Mus musculus [29] = test: Analgesic effect in ip dosed albino Swiss CD-1 mouse assessed as inhibition of acetic acid-induced writhing administered 30 mins prior to acetic acid challenge measured for 30 mins; format: functional; settings: albino Swiss CD-1, ip; outline: as §3
Mus musculus [30] = test: Analgesic effect in albino Swiss CD-1 mouse assessed as inhibition of acetic acid-induced writhing at 20 mg/kg, ip administered 30 mins prior to acetic acid challenge measured for 30 mins relative to control; format: functional; design: scale not given: the % may be the effect or the level left; settings: route intraperitoneal; outline: as §3

O=C(NCc1ccccc1)C(CCO)N1CCC(=C(c2ccccc2)c2ccccc2)CC1 (centres undefined)
Activity (Mus musculus [1]): 32.7%
Time (Mus musculus [2]): 60 s
Time (Mus musculus [3]): 60 s
Activity (Mus musculus [4]; route intraperitoneal): 50%
Activity (Mus musculus [5]): Non-toxic
ED50 (Mus musculus [6]): 27.1 mg/kg
IC50 [7]: 14.8 µM
Time (Mus musculus [8]): 27.7 s
Activity (Mus musculus [9]): inactive
Ki [10]: 9.12 µM
Time (Mus musculus [11]): 75.1 s
Time (Mus musculus [12]): 31 s
Time (Mus musculus [13]): 39.6 s
Activity (Mus musculus [14]): 85.4%
Time (Mus musculus [15]): 60 s
IC50 [16]: 33.1 µM
Activity (Mus musculus [17]; route intraperitoneal): 29.6%
Activity (Mus musculus [18]): 64.5%
Activity (Mus musculus [19]): 29.8%
Time (Mus musculus [20]): 39 s
Activity (Mus musculus [21]; route intraperitoneal): 44%
Time (Mus musculus [22]): 16.3 s
ED50 (Mus musculus [23]): 11.1 mg/kg

COc1ccc(C(OCCN2CCC[C@H](C(=O)O)C2)(c2ccc(OC)cc2)c2ccc(OC)cc2)cc1
Activity (Mus musculus [24]): 70.5%
Time (Mus musculus [25]): 47.7 s
Time (Mus musculus [2]): 56.3 s
Time (Mus musculus [3]): 59.6 s
Activity (Mus musculus [4]): inactive
Time (Mus musculus [26]): 35.6 s
Activity (Mus musculus [27]): 23.3%
Activity (Mus musculus [28]): 62.7%
Activity (Mus musculus [9]): inactive
Activity (Mus musculus [14]): 39.5%
Time (Mus musculus [15]): 59 s
ED50 (Mus musculus [29]): 7.1 mg/kg

O=C(NCc1ccc(F)cc1)C(CCO)N1CCC(=C(c2ccccc2)c2ccccc2)CC1 (centres undefined)
Activity (Mus musculus [24]): 28.9%
Activity (Mus musculus [1]): 72.3%
Time (Mus musculus [2]): 60 s
Time (Mus musculus [3]): 60 s
Activity (Mus musculus [4]): inactive
Activity (Mus musculus [5]): Non-toxic
IC50 [7]: 9.77 µM
Time (Mus musculus [8]): 58.1 s
Activity (Mus musculus [9]): inactive
Ki [10]: 11.5 µM
Time (Mus musculus [11]): 30.9 s
Time (Mus musculus [12]): 50.4 s
Time (Mus musculus [13]): 17.8 s
Activity (Mus musculus [14]): 78.5%
Time (Mus musculus [15]): 60 s
Activity (Mus musculus [30]): 69.9%
IC50 [16]: 26.3 µM
Activity (Mus musculus [17]): inactive
Activity (Mus musculus [18]): 84.1%
Activity (Mus musculus [19]): 79.4%
Time (Mus musculus [20]): 59.9 s
ED50 (Mus musculus [29]): 18.1 mg/kg
Activity (Mus musculus [21]): inactive
Time (Mus musculus [22]): 24 s

Reference: ChEMBL document CHEMBL2412952, “2-Substituted 4-hydroxybutanamides as potential inhibitors of γ-aminobutyric acid transporters mGAT1-mGAT4: synthesis and biological evaluation” (Bioorg Med Chem, 2013)
